Data published in ChEMBL document CHEMBL2346664, “Synthesis, characterization and in vitro anticancer evaluation of novel 1,2,4-triazolin-3-one derivatives” (2013).

Columns and labels:
Format in all cases: functional
[1] = test system: OVCAR-4; experiment: Growth inhibition of human OVCAR4 cells assessed as growth inhibition at 10 uM after 48 hrs by sulforhodamine B assay; settings: OVCAR-4, 48 h, read-out: GI
[2] = test system: HOP-62; experiment: Growth inhibition of human HOP62 cells assessed as cell growth at 10 '-6 M after 48 hrs by sulforhodamine B assay; settings: HOP-62, 48 h, read-out: Activity
[3] = test system: OVCAR-4; experiment: Growth inhibition of human OVCAR4 cells after 48 hrs by sulforhodamine B assay; settings: OVCAR-4, 48 h
Summary of the method: (§1)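 NCI 60-cell-line five-dose screen over 0.01, 0.1, 1, 10 and 100 µM, with 48 h continuous exposure at 37 °C and 5% CO2 after 24 h pre-incubation (5,000–40,000 cells/well). Cells were TCA-fixed (10% final for adherent, 16% for suspension), stained with SRB and read at 515 nm. GI50 was solved from [(Ti−Tz)/(C−Tz)]×100 = 50 against time-zero plates.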

[4] = test system: KM12; experiment: Growth inhibition of human KM12 cells assessed as cell growth at 10 '-6 M after 48 hrs by sulforhodamine B assay; settings: KM12, 48 h, read-out: Activity
[5] = test system: HL-60(TB); experiment: Growth inhibition of human HL-60(TB) cells after 48 hrs by sulforhodamine B assay; settings: HL-60, 48 h; summary of the method: as §1
[6] = test system: PC-3; experiment: Growth inhibition of human PC3 cells assessed as cell growth at 10 '-4 M after 48 hrs by sulforhodamine B assay; settings: PC-3, 48 h, read-out: Activity
[7] = test system: SK-MEL-2; experiment: Growth inhibition of human SK-MEL-2 cells assessed as cell growth at 10 '-6 M after 48 hrs by sulforhodamine B assay; settings: SK-MEL-2, 48 h, read-out: Activity
[8] = test system: A549; experiment: Growth inhibition of human A549 cells assessed as cell growth at 10 '-7 M after 48 hrs by sulforhodamine B assay; settings: A549, 48 h, read-out: Activity
Summary of the method: (§2)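 Percent growth at each of the five concentrations of the 48 h continuous-exposure NCI SRB screen. Drug stocks were in DMSO at 400× the top final concentration and diluted in medium with gentamicin. Growth was calculated as [(Ti-Tz)/(C-Tz)]×100 when Ti ≥ Tz, or [(Ti-Tz)/Tz]×100 when Ti < Tz. Tz plates were fixed at drug addition; untreated wells served as control. Absorbance was read at 515 nm.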

[9] = test system: 786-0; experiment: Growth inhibition of human 786-0 cells assessed as cell growth at 10 '-5 M after 48 hrs by sulforhodamine B assay; settings: 786-0, 48 h, read-out: Activity; summary of the method: as §2
[10] = test system: SF-268; experiment: Growth inhibition of human SF268 cells assessed as cell growth at 10 '-6 M after 48 hrs by sulforhodamine B assay; settings: SF-268, 48 h, read-out: Activity
[11] = test system: HOP-62; experiment: Growth inhibition of human HOP62 cells assessed as cell growth at 10 '-5 M after 48 hrs by sulforhodamine B assay; settings: HOP-62, 48 h, read-out: Activity
[12] = test system: COLO 205; experiment: Growth inhibition of human COLO205 cells assessed as cell growth at 10 '-6 M after 48 hrs by sulforhodamine B assay; settings: COLO 205, 48 h, read-out: Activity
Summary of the method: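 In the same five-dose SRB screen (48 h, 37 °C, 5% CO2), percentage growth was computed at each concentration from time-zero (Tz), control (C) and treated (Ti) absorbances. The formula was [(Ti−Tz)/(C−Tz)]×100 when Ti ≥ Tz, or [(Ti−Tz)/Tz]×100 when Ti < Tz.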

[13] = test system: HOP-62; experiment: Growth inhibition of human HOP62 cells after 48 hrs by sulforhodamine B assay; settings: HOP-62, 48 h
Summary of the method: (§3)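 NCI 60-cell-line five-dose screen. Cells were plated at 5,000–40,000/well by doubling time and grown 24 h at 37 °C, 5% CO2. Time-zero plates were TCA-fixed. Drug from DMSO stock was tested at 0.01, 0.1, 1, 10 and 100 µM final for 48 h continuous exposure. Read-out was SRB at 515 nm. GI50 is the concentration giving 50% reduction in net protein increase versus untreated control.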

[14] = test system: UO-31; experiment: Growth inhibition of human UO31 cells assessed as cell growth at 10 '-6 M after 48 hrs by sulforhodamine B assay; settings: UO-31, 48 h, read-out: Activity
[15] = test system: NCI-H23; experiment: Growth inhibition of human NCI-H23 cells assessed as cell growth at 10 '-6 M after 48 hrs by sulforhodamine B assay; settings: NCI-H23, 48 h, read-out: Activity
[16] = test system: DU-145; experiment: Growth inhibition of human DU145 cells after 48 hrs by sulforhodamine B assay; settings: DU-145, 48 h; summary of the method: as §3
[17] = test system: MDA-MB-231; experiment: Growth inhibition of human MDA-MB-231 cells after 48 hrs by sulforhodamine B assay; settings: MDA-MB-231, 48 h; summary of the method: as §3
[18] = test system: HCT-116; experiment: Growth inhibition of human HCT116 cells after 48 hrs by sulforhodamine B assay; settings: HCT-116, 48 h; summary of the method: as §3
[19] = test system: HOP-92; experiment: Growth inhibition of human HOP92 cells after 48 hrs by sulforhodamine B assay; settings: HOP-92, 48 h; summary of the method: as §3
[20] = test system: RPMI-8226; experiment: Growth inhibition of human RPMI8226 cells assessed as cell growth at 10 '-4 M after 48 hrs by sulforhodamine B assay; settings: RPMI-8226, 48 h, read-out: Activity
[21] = test system: BT-549; experiment: Growth inhibition of human BT549 cells assessed as cell growth at 10 '-6 M after 48 hrs by sulforhodamine B assay; settings: BT-549, 48 h, read-out: Activity; summary of the method: as §2
[22] = test system: NCI-H460; experiment: Growth inhibition of human NCI-H460 cells assessed as cell growth at 10 '-8 M after 48 hrs by sulforhodamine B assay; settings: NCI-H460, 48 h, read-out: Activity
[23] = test system: COLO 205; experiment: Growth inhibition of human COLO205 cells assessed as growth inhibition at 10 uM after 48 hrs by sulforhodamine B assay; settings: COLO 205, 48 h, read-out: GI
[24] = test system: SK-OV-3; experiment: Growth inhibition of human SKOV3 cells after 48 hrs by sulforhodamine B assay; settings: SK-OV-3, 48 h
[25] = Growth inhibition of human HCC2998 cells after 48 hrs by sulforhodamine B assay; settings: HCC 2998, 48 h; summary of the method: as §3
[26] = test system: MDA-MB-468; experiment: Growth inhibition of human MDA-MB-468 cells assessed as growth inhibition at 10 uM after 48 hrs by sulforhodamine B assay; settings: MDA-MB-468, 48 h, read-out: GI
[27] = test system: MCF7; experiment: Growth inhibition of human MCF7 cells assessed as cell growth at 10 '-8 M after 48 hrs by sulforhodamine B assay; settings: MCF7, 48 h, read-out: Activity
[28] = read-out: LD50 (the source's name)

With Cc1cc(=O)oc2cc(OCCn3c(C)nn(-c4ccc(Cl)cc4)c3=O)ccc12 as the compound, how does the inhibition of growth at 10 µM [1] read?
Its inhibition of growth at 10 µM is 32.9%.

And the growth at 1 µM [2]?
The growth at 1 µM was 89%.

What about the GI50 [3] of the same compound?
Its GI50 is 2680 nM.

And the CC50 [3, 28]?
Its CC50 is greater than 1000 nM.

What about the growth at 1 µM [4] of the same compound?
Its growth at 1 µM is 58%.

And the GI50 [5]?
The GI50 was 2800 nM.

And the growth at 100 µM [6]?
The growth at 100 µM was 34%.

What about the growth at 1 µM [7] of the same compound?
The growth at 1 µM was 112%.

What about the growth at 0.1 µM [8] of the same compound?
Its growth at 0.1 µM is 98%.

What about the growth at 10 µM [9] of the same compound?
Its growth at 10 µM is 35%.

And the growth at 1 µM [10]?
The growth at 1 µM was 87%.

And the growth at 10 µM [11]?
Its growth at 10 µM is 8%.

What about the growth at 1 µM [12] of the same compound?
The growth at 1 µM was 89%.

What about the GI50 [13] of the same compound?
Its GI50 is 3.05 µM.

And the TGI [13]?
The TGI was 3.29 µM.

What about the CC50 [13, 28] of the same compound?
The CC50 was greater than 1000 nM.

What about the growth at 1 µM [14] of the same compound?
The growth at 1 µM was 74%.

And the growth at 1 µM [15]?
Its growth at 1 µM is 64%.

And the GI50 [16]?
Its GI50 is 3.9 µM.

And the TGI [16]?
Its TGI is greater than 1000 nM.

And the CC50 [16, 28]?
The CC50 was greater than 1000 nM.

And the GI50 [17]?
The GI50 was 4.53 µM.

What about the TGI [17] of the same compound?
The TGI was greater than 1000 nM.

What about the CC50 [17, 28] of the same compound?
Its CC50 is greater than 1000 nM.

And the GI50 [18]?
Its GI50 is 3.57 µM.

And the TGI [18]?
The TGI was greater than 1000 nM.

What about the CC50 [18, 28] of the same compound?
Its CC50 is greater than 1000 nM.

What about the GI50 [19] of the same compound?
Its GI50 is 1610 nM.

And the TGI [19]?
Its TGI is greater than 1000 nM.

What about the CC50 [19, 28] of the same compound?
Its CC50 is greater than 1000 nM.

And the growth at 100 µM [20]?
Its growth at 100 µM is 45%.

What about the growth at 1 µM [21] of the same compound?
Its growth at 1 µM is 89%.

And the growth at 0.01 µM [22]?
Its growth at 0.01 µM is 104%.

What about the inhibition of growth at 10 µM [23] of the same compound?
Its inhibition of growth at 10 µM is 89.4%.

What about the GI50 [24] of the same compound?
The GI50 was 3.36 µM.

And the TGI [24]?
Its TGI is 4.88 µM.

And the CC50 [24, 28]?
The CC50 was greater than 1000 nM.

And the GI50 [25]?
The GI50 was 3.59 µM.

And the TGI [25]?
The TGI was greater than 1000 nM.

What about the CC50 [25, 28] of the same compound?
The CC50 was greater than 1000 nM.

What about the inhibition of growth at 10 µM [26] of the same compound?
The inhibition of growth at 10 µM was 83.9%.

And the growth at 0.01 µM [27]?
Its growth at 0.01 µM is 98%.
